The results in this text go back to PMC3839847 (Current topics in medicinal chemistry, 2012).

For one experiment, the target named is CXCL12 (Homo sapiens, UniProt P48061). Description: 2D 1H-15N HSQC NMR titration, fragment binding to CXCL12. The conditions noted are these: for CXCL12 chemical shift perturbations: 2D NMR titration, no meaningful affinity value could be fitted; for LE: ligand efficiency: free energy of binding divided by number of non-hydrogen atoms (kcal/mol/non-hydrogen atom).

The subject of experiment [1] is CCL2 (MCP-1), activates the CCR2 receptor. As to the kind of experiment: chemotaxis assay repeated with CCL2. The class given is cell-based. The conditions noted are these: data not shown.
Experiment [2] has as its system CXCL12-induced chemotaxis of THP-1 monocytes. Description: in vitro chemotaxis assay, THP-1 monocytes with CXCL12. The experiment is classed as cell-based. As to conditions: read-out: IC50 of chemotaxis to CXCL12, 10 nM CXCL12. Summed up:
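Chemotaxis in vitro used THP-1 monocytes, which express CXCR4 endogenously, exposed to CXCL12 with or without each tetrazole fragment.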

`CC(=O)Nc1ccccc1-c1nnn[nH]1` [Compound 10, N-(2-(1H-Tetrazol-5-yl)phenyl) acetamide]: the “CXCL12 chemical shift perturbations” value on CXCL12 is recorded as “small chemical shift perturbations”.

With `O=C(Nc1ccccc1)Nc1cccc(-c2nnn[nH]2)c1` [Compound 17, 1-(3-(1H-tetrazol-5-yl)phenyl)-3-phenylurea], on CXCL12, binding was characterised by a dissociation constant (Kd) of 126 ± 23 µM and the LE was 0.25.

Consider `CC(=O)Nc1cccc(-c2nnn[nH]2)c1` [Compound 12, N-(3-(1H-tetrazol-5-yl)phenyl)acetamide], for which the “CXCL12 chemical shift perturbations” value at CXCL12 was “small chemical shift perturbations”.

On CXCL12, `O=C(Nc1ccccc1)Nc1ccccc1-c1nnn[nH]1` [Compound 16, 1-(2-(1H-Tetrazol-5-yl)phenyl)-3-phenylurea] gave a Kd of 327 ± 92 µM and an LE of 0.23.

For `O=C(Nc1ccccc1)Nc1ccc(-c2nnn[nH]2)cc1` [Compound 18, 1-(4-(1H-Tetrazol-5-yl)phenyl)-3-phenylurea], on CXCL12, the Kd was determined as 24 ± 28 µM and the LE is listed as 0.30.

On to `O=C(Nc1ccccc1-c1nnn[nH]1)c1ccccc1` [Compound 11, N-(2-(1H-Tetrazol-5-yl)phenyl)benzamide], for which, at CXCL12, binding was characterised by a dissociation constant (Kd) of 13 ± 7 µM and the LE is on record as 0.33.

On to `CC(=O)Nc1ccc(-c2nnn[nH]2)cc1` [Compound 14, N-(4-(1H-tetrazol-5-yl)phenyl)acetamide], for which the “CXCL12 chemical shift perturbations” value at CXCL12 is listed as “small chemical shift perturbations”.

Consider `O=C(Nc1ccc(-c2nnn[nH]2)cc1)c1ccccc1` [Compound 15, N-(4-(1H-tetrazol-5-yl)phenyl)benzamide], for which, at CXCL12, the dissociation constant (Kd) was found to be 64 ± 23 µM and the LE came to 0.29.

Take `O=C(Nc1cccc(-c2nnn[nH]2)c1)c1ccccc1` [Compound 13, N-(3-(1H-tetrazol-5-yl)phenyl)benzamide]: on CXCL12, the dissociation constant (Kd) came out at 50 ± 16 µM and the LE is given as 0.29.

On to `O=C(Nc1ccc(-c2nn[nH]n2)cc1)Nc1cccc2ccccc12` [Compound 25], for which, in experiment [1], the “specificity for CXCL12- versus CCL2-induced migration” value is “specifically inhibits CXCL12-induced migration”. In addition, in experiment [2], the IC50 was determined as 111 ± 24 µM.
